Source: ChEMBL document CHEMBL2396634, “An effective prodrug strategy to selectively enhance ocular exposure of a cannabinoid receptor (CB1/2) agonist” (J Med Chem, 2013)
Converted amounts (≈) assume the structure as drawn.

Key:
[1] = Aqueous solubility of the compound at pH 6.8; type: physicochemical
[2] = AUC in Brown Norway rat iris and ciliary body administered topically after 3 hrs; type: ADME, tissue-based; design: time < 3 hr; concentration or dose not given beside the values; conditions: topical or ocular
Procedure, shortened: (§1)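 Adult male Brown Norway rats (200−250 g) received a single topical 4 μL dose of 0.1% solution to each eye (5% cremaphor EL, 0.78% NaCl, 0.1% Na3PO4 in sterile water, pH 6.8). Composite design, three animals per group, sampled at 0.25, 1 and 3 h. Plasma taken by cardiac puncture. Eyes enucleated and PBS-rinsed, tissues dissected and homogenized. Parent drug measured by LC/MS/MS. AUC over 0−3 h.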

[3] = (§2) AUC in Brown Norway rat plasma administered topically after 3 hrs; type: ADME, cell-free; design: time < 3 hr; concentration or dose not given beside the values; conditions: Brown Norway, topical or ocular; procedure, shortened: as §1
[4] = test system: Iris and ciliary body (Rattus norvegicus); test: AUC in Brown Norway rat iris and ciliary body administered topically after 3 hrs; conditions: in vivo, topical_or_ocular, BLD = below limit of detection
[5] = test system: Plasma; test: as §2; type: ADME, cell-free; design: time < 3 hr; concentration or dose not given beside the values; conditions: topical_or_ocular, 3 h, BLD = below limit of detection; procedure, shortened: as §1
[6] = AUC (0 to last) in Brown Norway rat cornea administered topically; type: ADME, tissue-based; design: time 0 - last; conditions: topical or ocular
Procedure, shortened: (§3)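 Male Brown Norway rats, 200−250 g, dosed once topically with 4 μL of a 0.02% clinical formulation per eye. Composite design with 3 animals per time point. Cornea, aqueous humor, iris/ciliary body and plasma collected at 0 (untreated), 0.083, 0.25, 0.5, 1, 3, 6 and 24 h. Eyes rinsed in PBS after enucleation.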

[7] = Drug uptake in Brown Norway rat ciliary body administered topically after 3 hrs; type: ADME, tissue-based; conditions: in vivo, topical_or_ocular
Procedure, shortened: (§4)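 Abbreviated ocular PK in male Brown Norway rats, 200−250 g. Single topical 4 μL dose per eye of 0.1% solution in 5% cremaphor EL, 0.78% NaCl, 0.1% Na3PO4, water, pH 6.8. Three animals per group, sampled at 0.25, 1 and 3 h. Tissues homogenized in PBS with 10% acetonitrile.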

[8] = Cmax in Brown Norway rat plasma administered topically; type: ADME, cell-free; conditions: topical or ocular; procedure, shortened: as §3
[9] = test system: Plasma; test: Drug uptake in Brown Norway rat plasma administered topically after 3 hrs; type: ADME, cell-free; conditions: topical_or_ocular; procedure, shortened: as §4
[10] = Tmax in Brown Norway rat aqueous humor administered topically; type: ADME, tissue-based, Aqueous humor of eyeball; conditions: topical or ocular; procedure, shortened: as §3
[11] = Cmax in Brown Norway rat iris administered topically; type: ADME, tissue-based; conditions: topical or ocular; procedure, shortened: as §3
[12] = Drug uptake in Brown Norway rat ciliary body administered topically after 1 hr; type: ADME, tissue-based; conditions: in vivo, topical_or_ocular; procedure, shortened: as §4
[13] = Drug uptake in Brown Norway rat iris administered topically after 1 hr; type: ADME, tissue-based; conditions: in vivo, topical_or_ocular; procedure, shortened: as §4
[14] = Drug uptake in Brown Norway rat aqueous humor administered topically after 3 hrs; type: ADME, tissue-based, Aqueous humor of eyeball; conditions: in vivo, topical_or_ocular; procedure, shortened: as §4
[15] = Cmax in Brown Norway rat aqueous humor administered topically; type: ADME, tissue-based, Aqueous humor of eyeball; conditions: topical or ocular; procedure, shortened: as §3
[16] = Tmax in Brown Norway rat cornea administered topically; type: ADME, tissue-based; conditions: topical or ocular; procedure, shortened: as §3
[17] = molecular target: Cannabinoid receptor 1 (Homo sapiens, UniProt P21554); test: Agonist activity at CB1 receptor (unknown origin)
Chain of Cannabinoid receptor 1 (P21554 whole entry): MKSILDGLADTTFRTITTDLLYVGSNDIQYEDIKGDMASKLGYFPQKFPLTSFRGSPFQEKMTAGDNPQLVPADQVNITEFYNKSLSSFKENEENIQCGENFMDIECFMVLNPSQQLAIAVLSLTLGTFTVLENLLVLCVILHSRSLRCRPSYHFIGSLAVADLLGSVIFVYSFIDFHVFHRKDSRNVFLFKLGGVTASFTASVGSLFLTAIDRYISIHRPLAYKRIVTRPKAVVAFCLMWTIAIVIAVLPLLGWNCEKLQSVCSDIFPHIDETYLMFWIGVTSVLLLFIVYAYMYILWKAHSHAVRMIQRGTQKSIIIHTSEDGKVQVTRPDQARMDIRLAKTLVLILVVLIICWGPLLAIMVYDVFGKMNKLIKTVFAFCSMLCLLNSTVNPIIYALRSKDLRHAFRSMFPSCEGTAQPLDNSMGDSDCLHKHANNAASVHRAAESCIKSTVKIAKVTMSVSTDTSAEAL

[18] = Tmax in Brown Norway rat iris administered topically; type: ADME, tissue-based; conditions: topical or ocular; procedure, shortened: as §3
[19] = Cmax in Brown Norway rat cornea administered topically; type: ADME, tissue-based; conditions: topical or ocular; procedure, shortened: as §3
[20] = Drug uptake in Brown Norway rat cornea administered topically after 3 hrs; type: ADME, tissue-based; conditions: in vivo, topical_or_ocular; procedure, shortened: as §4
[21] = Drug uptake in Brown Norway rat iris administered topically after 3 hrs; type: ADME, tissue-based; conditions: in vivo, topical_or_ocular; procedure, shortened: as §4
[22] = Tmax in Brown Norway rat plasma administered topically; type: ADME, cell-free; conditions: topical or ocular; procedure, shortened: as §3
[23] = AUC (0 to last) in Brown Norway rat aqueous humor administered topically; type: ADME; design: time 0 - last; conditions: topical or ocular; procedure, shortened: as §3
[24] = molecular target: Cannabinoid receptor 2 (Homo sapiens, UniProt P34972); test: Agonist activity at CB2 receptor (unknown origin)
Chain of Cannabinoid receptor 2 (P34972 whole entry): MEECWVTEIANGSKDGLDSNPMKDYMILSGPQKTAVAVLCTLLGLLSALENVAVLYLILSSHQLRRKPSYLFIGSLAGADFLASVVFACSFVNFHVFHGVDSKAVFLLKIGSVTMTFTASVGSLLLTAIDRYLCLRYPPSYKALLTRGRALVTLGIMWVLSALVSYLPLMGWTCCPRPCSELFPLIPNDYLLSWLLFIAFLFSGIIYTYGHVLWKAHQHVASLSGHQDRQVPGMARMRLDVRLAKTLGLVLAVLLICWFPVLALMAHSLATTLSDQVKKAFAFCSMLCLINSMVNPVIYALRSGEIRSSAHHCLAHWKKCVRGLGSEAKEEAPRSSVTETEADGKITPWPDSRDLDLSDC

Row | Compound | solubility ([1]; buffer) | AUC at 3 h [2] | AUC at 3 h [3] | AUC [4] | AUC [5] | further results
1 | CCOC(=O)c1c(C)cc2nc(COC(=O)NCCOC(=O)C3CCCCN3)n(-c3ccccc3S(=O)(=O)NC)c(=O)c2c1C (stereo not drawn) | soluble | 0.0367 µM·h | 0.0118 µM·h | – | – | –
2 | CCOC(=O)c1c(C)cc2nc(COC(=O)NCCOC(=O)CN3CCCCC3)n(-c3ccccc3S(=O)(=O)NC)c(=O)c2c1C | soluble | 0.321 µM·h | – | – | BLD | –
3 | CCOC(=O)c1c(C)cc2nc(COC(=O)NCCOC(=O)c3cn4ccccc4n3)n(-c3ccccc3S(=O)(=O)NC)c(=O)c2c1C | soluble | – | – | BLD | BLD | –
4 | CCOC(=O)c1c(C)cc2nc(COC(=O)NCCOC(=O)c3cccnc3)n(-c3ccccc3S(=O)(=O)NC)c(=O)c2c1C | soluble | 0.213 µM·h | – | – | BLD | –
5 | CCOC(=O)c1c(C)cc2nc(COC(=O)NCCO)n(-c3ccccc3S(=O)(=O)NC)c(=O)c2c1C [SAD448] | – | – | 0.014 µM·h | BLD | – | AUC(0-t) [6]: 0.043 µM·h; Drug uptake [7]: Not Active; Cmax [8]: 9 nM; Drug uptake [9]: Not Active; solubility ([1]; aqueous medium, read-out: solubility): 340 µM (≈ 181 µg/mL); Tmax [10]: 4.98 min; Cmax [11]: 18 nM; Drug uptake [12]: Not Active; Drug uptake [13]: Not Active; Drug uptake [14]: Not Active; Cmax [15]: 82 nM; Tmax [16]: 4.98 min; IC50 [17]: 94 nM; Tmax [18]: 4.98 min; Cmax [19]: 50 nM; Drug uptake [20]: Not Active; Drug uptake [21]: Not Active; Tmax [22]: 4.98 min; AUC(0-t) [23]: 0.05 µM·h; IC50 [24]: 3.5 nM

Second part, led by results:

Row | solubility ([1]; buffer) | AUC at 3 h [2] | AUC at 3 h [3] | AUC [4] | AUC [5] | Compound | further results
6 | soluble | – | – | – | – | CCOC(=O)c1c(C)cc2nc(COC(=O)NCCOC(=O)[C@@H](NC(=O)[C@H](N)C(C)C)C(C)C)n(-c3ccccc3S(=O)(=O)NC)c(=O)c2c1C | –
7 | soluble | 0.017 µM·h | 0.01 µM·h | – | – | CCOC(=O)c1c(C)cc2nc(COC(=O)NCCOP(=O)(O)O)n(-c3ccccc3S(=O)(=O)NC)c(=O)c2c1C | –
8 | soluble | 0.0174 µM·h | 0.0039 µM·h | – | – | CCOC(=O)c1c(C)cc2nc(COC(=O)NCCOC(=O)CN)n(-c3ccccc3S(=O)(=O)NC)c(=O)c2c1C | –
9 | soluble | – | – | BLD | BLD | CCOC(=O)c1c(C)cc2nc(COC(=O)NCCOC(=O)CCN)n(-c3ccccc3S(=O)(=O)NC)c(=O)c2c1C | –
10 | soluble | – | 0.0036 µM·h | BLD | – | CCOC(=O)c1c(C)cc2nc(COC(=O)NCCOC(=O)[C@H](N)c3ccccc3Cl)n(-c3ccccc3S(=O)(=O)NC)c(=O)c2c1C | –
11 | soluble | 0.04 µM·h | 0.02 µM·h | – | – | CCOC(=O)c1c(C)cc2nc(COC(=O)NCCOC(=O)[C@@H](N)C(C)C)n(-c3ccccc3S(=O)(=O)NC)c(=O)c2c1C | –
12 | soluble | 0.104 µM·h | – | – | BLD | CCOC(=O)c1c(C)cc2nc(COC(=O)NCCOC(=O)[C@H](NC(=O)[C@@H](N)C(C)C)C(C)C)n(-c3ccccc3S(=O)(=O)NC)c(=O)c2c1C | –
